≈ marks a conversion by molar mass, not a printed value.
Tests used:
[1] = system: Mycobacterium tuberculosis; assay: Antitubercular activity against Mycobacterium tuberculosis H37Rv by Alamar blue assay; format: functional, organism-based
In short: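 M. tuberculosis H37Rv (ATCC 27294) grown in BACTEC 12B medium and tested by Microplate Alamar Blue Assay. Ten 2-fold dilutions, typically from 100 to 0.19. IC90 is the concentration giving a 90% drop in fluorescence relative to controls.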

[2] = Cytotoxicity against african green monkey Vero cells after 72 hrs by cell titer-glo assay; format: cell-based; conditions: chlorocebus sabaeus
In short: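 Vero cells, run alongside the TB dose-response assay; compound exposure 72 h, then viability read by ATP-based luminescence (CellTiter-Glo). CC50 taken from the dose–response curve by curve fitting.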

[3] = Selectivity index, ratio of CC50 for african green monkey Vero cells to IC90 for Mycobacterium tuberculosis H37Rv; format: toxicity, cell-based; conditions: read-out: Selectivity Index
In short: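 Vero cells run in parallel with the TB dose-response assay. Viability is read after 72 h exposure by CellTiter-Glo luminescence, which quantifies cellular ATP. CC50 is fitted from the dose-response curve. IC90 for H37Rv comes from the MABA fluorescence readout, as a 90% reduction relative to controls.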

Row | SMILES | IC50 [1] [µg/mL] | IC90 [1] [µg/mL] | CC50 at 72 h [2] [µg/mL] | selectivity ratio [3]
1 | COc1ccc(O)c(-c2csc(N/N=C(\C)c3ccncc3)n2)c1 | > 100 | > 100 |  | 
2 | COc1ccc(O)c(-c2csc(N/N=C(\C)c3ccccn3)n2)c1 | 6.22 (≈ 18.3 µM) | 6.78 (≈ 19.9 µM) | > 40 | > 5.89
3 | C/C(=N\Nc1nc(-c2cccs2)cs1)c1ccccn1 | 48.4 (≈ 161 µM) | 55.2 (≈ 184 µM) |  | 
4 | COc1ccc(O)c(-c2csc(N/N=C(\C)c3cccnc3)n2)c1 | > 100 | > 100 |  | 
5 | C/C(=N\Nc1nc(-c2cccs2)cs1)c1ccncc1 | > 100 | > 100 |  | 
6 | C/C(=N\Nc1nc(-c2cccs2)cs1)c1cccnc1 | 92.2 (≈ 307 µM) | > 100 |  | 
